Laboratory results reported in ChEMBL document CHEMBL4350962, “Expanding the Chemical Space of Withaferin A by Incorporating Silicon To Improve Its Clinical Potential on Human Ovarian Carcinoma Cells” (J Med Chem, 2019).

Assays:
[1] = tested on: A2780; assay: Antiproliferative activity against cisplatin-sensitive human A2780 cells measured after 96 hrs by MTT assay; format: functional, cell-based; conditions: A2780, 96 h
Outline: (§1)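 Cells kept in DMEM or RPMI 1640 with 10% FBS and 5% penicillin-streptomycin at 37 °C, 5% CO2, seeded at 1 x 10⁴ cells/mL and left 24 h to adhere. Compounds or vehicle added over a concentration range for 96 h, then MTT 4 h; formazan dissolved in DMSO, absorbance read at 540 nm relative to control. IC50 given as mean ± SD of three independent experiments in duplicate.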

[2] = Antiproliferative activity against cisplatin-resistant human A2780/CP70 cells measured after 96 hrs by MTT assay; format: functional; conditions: A2780/CP70, 96 h; outline: as §1
[3] = tested on: ARPE-19; assay: Cytotoxicity against human ARPE19 cells measured after 96 hrs by MTT assay; format: cell-based; conditions: ARPE-19, 96 h; outline: as §1
[4] = Selectivity index, ratio of IC50 for human ARPE19 cells to IC50 for cisplatin-sensitive human A2780 cells; format: toxicity; conditions: ARPE19 cells versus cisplatin-sensitive A2780 cells, read-out: Ratio IC50
[5] = Selectivity index, ratio of IC50 for human ARPE19 cells to IC50 for cisplatin-resistant human A2780/CP70 cells; format: toxicity; conditions: ARPE19 cells versus cisplatin-resistant A2780/CP70 cells, read-out: Ratio IC50

Structure (SMILES) | IC50 [1] | IC50 [2] | IC50 [3] | selectivity ratio [4] | selectivity ratio [5]
CCCC[Si](CCCC)(CCCC)OCC1=C(C)C[C@H]([C@@H](C)[C@H]2CC[C@H]3[C@@H]4C[C@H]5O[C@]56C(=O)C=CC(=O)[C@]6(C)[C@H]4CC[C@]23C)OC1=O | 53 nM | > 100 nM | 617 nM | 11.6 | 
CCC[Si](CCC)(CCC)OCC1=C(C)C[C@H]([C@@H](C)[C@H]2CC[C@H]3[C@@H]4C[C@H]5O[C@]56[C@@H](O)C=CC(=O)[C@]6(C)[C@H]4CC[C@]23C)OC1=O | 32 nM | 3.6 nM | 30 nM | 0.9 | 8.3
CC1=C(CO[Si](C)(C)C(C)C)C(=O)O[C@@H]([C@@H](C)[C@H]2CC[C@H]3[C@@H]4C[C@H]5O[C@]56C(=O)C=CC(=O)[C@]6(C)[C@H]4CC[C@]23C)C1 | 43 nM | 34 nM | 2140 nM | 49.8 | 62.9
CC1=C(CO[Si](C)(C)C(C)C)C(=O)O[C@@H]([C@@H](C)[C@H]2CC[C@H]3[C@@H]4C[C@H]5O[C@]56[C@@H](O)C=CC(=O)[C@]6(C)[C@H]4CC[C@]23C)C1 | 34 nM | 35 nM | 6500 nM | 191 | 186
CCC[Si](CCC)(CCC)OCC1=C(C)C[C@H]([C@@H](C)[C@H]2CC[C@H]3[C@@H]4C[C@H]5O[C@]56C(=O)C=CC(=O)[C@]6(C)[C@H]4CC[C@]23C)OC1=O | 69 nM | 21 nM | 1740 nM | 25.2 | 82.9
CC1=C(CO[Si](C)(C)C)C(=O)O[C@@H]([C@@H](C)[C@H]2CC[C@H]3[C@@H]4C[C@H]5O[C@]56C(=O)C=CC(=O)[C@]6(C)[C@H]4CC[C@]23C)C1 | 41 nM | 68.8 nM | 820 nM | 20 | 11.9
CC[Si](CC)(CC)OCC1=C(C)C[C@H]([C@@H](C)[C@H]2CC[C@H]3[C@@H]4C[C@H]5O[C@]56C(=O)C=CC(=O)[C@]6(C)[C@H]4CC[C@]23C)OC1=O | 35 nM | 20 nM | 1870 nM | 53.5 | 93.5
CC1=C(CO[Si](C)(c2ccccc2)c2ccccc2)C(=O)O[C@@H]([C@@H](C)[C@H]2CC[C@H]3[C@@H]4C[C@H]5O[C@]56[C@@H](O)C=CC(=O)[C@]6(C)[C@H]4CC[C@]23C)C1 | 22 nM | 28.3 nM | 70 nM | 3.2 | 2.5
CC1=C(CO[Si](C)(C)C(C)C)C(=O)O[C@@H]([C@@H](C)[C@H]2CC[C@H]3[C@@H]4C[C@H]5O[C@]56[C@@H](O)[C@@H](n5ccnc5)CC(=O)[C@]6(C)[C@H]4CC[C@]23C)C1 | 20 nM | 19 nM | 52 nM | 2.6 | 2.7
CC1=C(CO)C(=O)O[C@@H]([C@@H](C)[C@H]2CC[C@H]3[C@@H]4C[C@H]5O[C@]56[C@@H](O[Si](C)(C)C(C)C)C=CC(=O)[C@]6(C)[C@H]4CC[C@]23C)C1 | 34 nM | 23 nM | 310 nM | 9.1 | 13.5
CC1=C(CO[Si](C(C)C)(C(C)C)C(C)C)C(=O)O[C@@H]([C@@H](C)[C@H]2CC[C@H]3[C@@H]4C[C@H]5O[C@]56[C@@H](O)C=CC(=O)[C@]6(C)[C@H]4CC[C@]23C)C1 | 30 nM | 62 nM | 62 nM | 2.1 | 1
C=C[Si](C)(C)OCC1=C(C)C[C@H]([C@@H](C)[C@H]2CC[C@H]3[C@@H]4C[C@H]5O[C@]56[C@@H](O)C=CC(=O)[C@]6(C)[C@H]4CC[C@]23C)OC1=O | 27 nM | 31 nM | 86 nM | 3.2 | 2.8
CCCCCCCC[Si](C)(C)OCC1=C(C)C[C@H]([C@@H](C)[C@H]2CC[C@H]3[C@@H]4C[C@H]5O[C@]56[C@@H](O)C=CC(=O)[C@]6(C)[C@H]4CC[C@]23C)OC1=O | 10 nM | 33 nM | 32 nM | 3.2 | 1
CC1=C(CO)C(=O)O[C@@H]([C@@H](C)[C@H]2CC[C@H]3[C@@H]4C[C@H]5O[C@]56[C@@H](O)C=CC(=O)[C@]6(C)[C@H]4CC[C@]23C)C1 [WITHAFERIN A] | 32.7 nM | 32 nM | 37 nM | 1.1 | 1.2
CC1=C(CO[Si](c2ccccc2)(c2ccccc2)C(C)(C)C)C(=O)O[C@@H]([C@@H](C)[C@H]2CC[C@H]3[C@@H]4C[C@H]5O[C@]56[C@@H](O)C=CC(=O)[C@]6(C)[C@H]4CC[C@]23C)C1 | 46 nM | 29 nM | 2300 nM | 49.9 | 79.1
CC1=C(CO[Si](C(C)C)(C(C)C)C(C)C)C(=O)O[C@@H]([C@@H](C)[C@H]2CC[C@H]3[C@@H]4C[C@H]5O[C@]56C(=O)C=CC(=O)[C@]6(C)[C@H]4CC[C@]23C)C1 | 35 nM | 35 nM | 37.5 nM | 1.1 | 1.1
C=C[Si](C)(C)OCC1=C(C)C[C@H]([C@@H](C)[C@H]2CC[C@H]3[C@@H]4C[C@H]5O[C@]56[C@@H](O[Si](C)(C)C=C)C=CC(=O)[C@]6(C)[C@H]4CC[C@]23C)OC1=O | 33 nM | 27.5 nM | 92 nM | 2.8 | 3.4
CC[Si](CC)(CC)OCC1=C(C)C[C@H]([C@@H](C)[C@H]2CC[C@H]3[C@@H]4C[C@H]5O[C@]56[C@@H](O)C=CC(=O)[C@]6(C)[C@H]4CC[C@]23C)OC1=O | > 100 nM | 12.8 nM | 30 nM |  | 2.3
CC1=C(CO[Si](C)(C)c2ccccc2)C(=O)O[C@@H]([C@@H](C)[C@H]2CC[C@H]3[C@@H]4C[C@H]5O[C@]56C(=O)C=CC(=O)[C@]6(C)[C@H]4CC[C@]23C)C1 | 59 nM | > 100 nM | 2300 nM | 39.1 | 
CC1=C(CO[Si](C)(c2ccccc2)c2ccccc2)C(=O)O[C@@H]([C@@H](C)[C@H]2CC[C@H]3[C@@H]4C[C@H]5O[C@]56C(=O)C=CC(=O)[C@]6(C)[C@H]4CC[C@]23C)C1 | 35 nM | > 100 nM | 2050 nM | 58.6 | 
